Consider four compounds from ChEMBL document CHEMBL1155588, “Use of COMPARE analysis to discover functional analogues of bleomycin” (J Nat Prod, 2000).

Active and inactive are the calls of the source. No cut-off for these calls is given here.

Test [1] can be described thus: Induction of supercoiled pSP64 plasmid DNA cleavage assessed as increase in nicked form 2 at 2.5 uM by agarose gel electrophoresis in presence of Cu2+. Summed up:
(§1)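 Cell-free cleavage of supercoiled, covalently closed circular pSP64 plasmid DNA, with or without Cu2+. Reactions ran 1 h at 37 °C and were stopped with bromophenol blue in 30% glycerol. Products were resolved on 1% agarose containing 0.7 µg/mL ethidium bromide in Tris-borate-EDTA at 130 V for 3 h and viewed under UV. Forms I, II (nicked) and III (linear) were scored.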

A short description of test [2]: Induction of pSP64 plasmid DNA relaxation by agarose gel electrophoresis in presence of Cu2+. Summed up: as §1
The nature of test [3]: Induction of supercoiled pSP64 plasmid DNA cleavage assessed as increase in nicked form 2 at 10 uM by agarose gel electrophoresis. The procedure, abridged:
as §1

The nature of test [4]: Induction of supercoiled pSP64 plasmid DNA cleavage assessed as increase in linear duplex form 3 by agarose gel electrophoresis. Summed up:
as §1

A short description of test [5]: Induction of supercoiled pSP64 plasmid DNA cleavage assessed as increase in linear duplex form 3 at 10 uM by agarose gel electrophoresis. The procedure, abridged: as §1
Test [6] is described as follows: Induction of supercoiled pSP64 plasmid DNA cleavage assessed as increase in nicked form 2 at 500 nM by agarose gel electrophoresis in presence of Cu2+. Summed up: as §1
The nature of test [7]: Induction of supercoiled pSP64 plasmid DNA cleavage assessed as increase in nicked form 2 at 1 uM by agarose gel electrophoresis. The procedure, abridged: as §1
Test [8] is described as follows: Induction of supercoiled pSP64 plasmid DNA cleavage assessed as increase in nicked form 2 at 0.25 uM by agarose gel electrophoresis in presence of Cu2+. Summed up:
as §1

Take `COc1cc(C=O)cc(OC)c1O`: the outcome in test [1] was Active. In addition, the results for the Activity entry in test [2] and in test [3] were “Dose-dependent effect” and above 50%, respectively. Further, in test [4], the result was inactive.

With `Oc1cc(O)c2c(c1)O[C@@H](c1ccc(O)c(O)c1)[C@@H](O)C2`, the result in test [5] was Active. Besides, the Activity in test [6] was above 50%; in test [2], “Dose-dependent effect”.

With `Oc1cc(O)c2c(c1)O[C@H](c1ccc(O)c(O)c1)[C@@H](O)C2`, in test [5], the outcome was Active. For the same compound, the Activity in test [6] is above 50%; in test [2] it was “Dose-dependent effect”.

On to `COc1cc([C@@H]2OC[C@@H]3[C@H]2CO[C@H]3c2cc(OC)c(O)c(OC)c2)cc(OC)c1O`, for which the Activity was above 50% in test [7] and “Dose-dependent effect” in test [2]. In addition, the result in test [8] was Active. Further, the result in test [4] was inactive.
